30 molecules from ChEMBL document CHEMBL2385009, “Guaiane-type sesquiterpenes from Curcuma phaeocaulis and their inhibitory effects on nitric oxide production” (J Nat Prod, 2013) can be followed below.

The subject of data set [1] is RAW264.7. Kind of data set: Antiinflammatory activity in mouse RAW264.7 cells assessed as inhibition of LPS-induced nitric oxide production after 24 hrs by Griess assay. It is filed as functional, cell-based. Particulars: RAW264.7, 24 h. The method, boiled down:
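RAW 264.7 cells seeded at 1 × 10^5 cells/well, stimulated with LPS 1 μg/mL with or without test compound, 37 °C for 24 h. Nitrite in cell-free supernatant, taken as the NO indicator, measured by Griess reaction: supernatant mixed 1:1 with equal parts 1% sulfanilamide in 5% phosphoric acid and 0.1% N-(1-naphthyl)ethylenediamine, absorbance at 540 nm. Values given as IC50.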
A general note: Griess reagent forms a coloured azo dye with nitrite.

In data set [2] the test system is RAW264.7. Kind of data set: Cytotoxicity against mouse RAW264.7 cells at IC50 by MTT assay. The data set is classed as cell-based. (In general: Formazan colour is commonly taken as a measure of viable cells.)

Turning to `CC(C)=C1C[C@H]2[C@@H](CC[C@]2(C)O)C(CO)=CC1=O`, the half-inhibitory concentration (IC50) – broadly, the concentration at which inhibition is half-maximal – with RAW264.7 [1] was determined as 12.9 µM. For the same molecule, the Activity result in the data set with RAW264.7 [2] is “Non-toxic”.

Turning to `CC1=C2C[C@H]3[C@@](C)(O)CC[C@@]34O[C@@]2(C[C@@]4(C)O)OC1=O`, the IC50 in the data set on RAW264.7 [1] was found to be 1.5 µM. For the same molecule, in the data set on RAW264.7 [2], the Activity result was “Non-toxic”.

As to `CC1=C2C[C@@H]3[C@H](CC[C@@]3(C)O)[C@](C)(O)C[C@H]2OC1=O`, the half-inhibitory concentration (IC50) in the data set with RAW264.7 [1] came to 1.9 µM. Also, in the data set with RAW264.7 [2], the Activity result is “Non-toxic”. On to `CC1=C2C[C@@H]3[C@H](CC[C@@]3(C)O)[C@@](C)(O)C[C@@H]2OC1=O`, for which the IC50 in the data set on RAW264.7 [1] amounted to 57.9 µM. For the same molecule, the Activity result in the data set with RAW264.7 [2] is given as “Non-toxic”. For `Cc1cc(=O)c(C(C)(C)O)cc2c1CC[C@]2(C)O`, in that order: 5.9 µM and “Non-toxic”.

Regarding `CC(C)=C1C[C@H]2[C@@H](CC[C@]2(C)O)[C@@](C)(O)CC1=O`, the 50% inhibitory concentration (IC50) in the data set with RAW264.7 [1] was determined as 10.3 µM. Besides, the Activity result in the data set on RAW264.7 [2] is “Non-toxic”. For `CC1=C2C[C@H]3[C@H](CC[C@]3(C)O)[C@](C)(O)C=C2OC1=O`, the IC50 in the data set with RAW264.7 [1] was found to be 2.9 µM. The Activity entry with RAW264.7 [2] is reported as “Non-toxic”. On the same counts, the results for `CC1=C2C[C@@H]3[C@@](C)(O)CC[C@@]3(O)[C@](C)(O)C=C2OC1=O` are 3 µM and “Non-toxic”. On to `CC1=C2C[C@]3(O)[C@H](C)CC[C@H]3[C@@](C)(O)C=C2OC1=O`, for which the IC50 in the data set with RAW264.7 [1] came out at 30.1 µM. The Activity entry in the data set on RAW264.7 [2] is recorded as “Non-toxic”. For `CC1=CC(=O)CC[C@@H]2[C@@](C)(O)CC[C@@]12O`, in that order: 19.6 µM and “Non-toxic”. Turning to `CC1=C[C@@]2(O)O[C@@]3(CC2=C(C)C)[C@H](C)CC[C@@H]13`, in the data set on RAW264.7 [1], the half-maximal inhibitory concentration (IC50) is 52.2 µM. For the same molecule, in the data set with RAW264.7 [2], the Activity entry is “Non-toxic”.

Regarding `CC(C)C1=C[C@@H]2[C@@H](CC[C@@H]2C)[C@@](C)(O)CC1`, the IC50 in the data set with RAW264.7 [1] was determined as 11.4 µM. Besides, the Activity entry in the data set on RAW264.7 [2] is given as “Non-toxic”. For `CC(C)=C1C[C@H]2[C@H](CC[C@]2(C)O)[C@](C)(O)CC1=O` [(1S,4S,5S,10R)-ZEDOARONDIOL], in that order: 16.7 µM and “Non-toxic”. In the case of `CC(C)C1=C[C@H]2[C@@H](CC[C@]2(C)O)[C@](C)(O)CC1` [ALISMOXIDE], the 50% inhibitory concentration (IC50) in the data set on RAW264.7 [1] turned out to be 4.3 µM. Also, the Activity result in the data set with RAW264.7 [2] is reported as “Non-toxic”.

With `CC(=O)CCc1ccc(C(C)(C)O)c(=O)cc1C` [CURCUMADIONOL], the half-maximal inhibitory concentration (IC50) in the data set with RAW264.7 [1] was 54.2 µM. Also, the Activity result in the data set on RAW264.7 [2] was “Non-toxic”. For `CC1=C[C@]2(O)O[C@@]3(CC2=C(C)C)[C@@H](C)CC[C@@H]13` [CURCUMENOL], in that order: 4.2 µM and “Non-toxic”. With `C[C@]12CCC(=O)C=C1CC[C@@H]1[C@@H]2[C@@H](O)C[C@@]2(C)[C@H]1CC[C@]2(O)C(=O)CO` [HYDROCORTISONE], the half-maximal inhibitory concentration (IC50) with RAW264.7 [1] was 43.8 µM. On to `COc1ccc2c(c1)c(CC(=O)O)c(C)n2C(=O)c1ccc(Cl)cc1` [INDOMETHACIN], for which, in the data set with RAW264.7 [1], the IC50 came to 12.1 µM. Turning to `C=C1C[C@]2(O)O[C@@]3(CC2=C(C)C)[C@@H](C)CC[C@@H]13` [ISOCURCUMENOL], the IC50 in the data set with RAW264.7 [1] was found to be 9.8 µM. Also, the Activity entry with RAW264.7 [2] is recorded as “Non-toxic”.

In the case of `CC(C)=C1C[C@H]2[C@H](CC[C@]2(C)O)[C@@](C)(O)CC1=O` [ISOZEDOARONDIOL], the half-inhibitory concentration (IC50) with RAW264.7 [1] was found to be 1.4 µM. The Activity entry in the data set with RAW264.7 [2] is listed as “Non-toxic”. For `CC1=CC(=O)[C@@]2(C[C@]3(O)[C@@H](C)CC[C@@H]13)OC2(C)C` [OXYCURCUMENOL EPOXIDE], the IC50 in the data set with RAW264.7 [1] was determined as 57.4 µM. Further, in the data set with RAW264.7 [2], the Activity result is reported as “Non-toxic”. For `CC1=CC(=O)C(=C(C)C)C[C@@]2(O)[C@H]1CC[C@]2(C)O` [PROCURCUMADIOL], in that order: 11.7 µM and “Non-toxic”. For `CC1=CC(=O)C(=C(C)C)C[C@H]2[C@H]1CC[C@]2(C)O` [PROCURCUMENOL], in that order: 13.7 µM and “Non-toxic”. Regarding `CC1=C2C[C@H]3[C@H](CC[C@]3(C)O)[C@@](C)(O)C[C@H]2OC1=O` [ZEDOALACTONE A], in the data set on RAW264.7 [1], the IC50 is 1.6 µM. In addition, the Activity result with RAW264.7 [2] was “Non-toxic”.

`CC1=C2C[C@@H]3[C@@](C)(O)CC[C@]3(O)[C@](C)(O)C=C2OC1=O` [ZEDOALACTONE B]: the IC50 in the data set with RAW264.7 [1] came to 1.3 µM. The Activity result in the data set with RAW264.7 [2] is “Non-toxic”.

`CC1=C2C[C@H]3[C@H](CC[C@]3(C)O)[C@@](C)(O)C[C@@H]2OC1=O` [ZEDOALACTONE C]: the 50% inhibitory concentration (IC50) in the data set with RAW264.7 [1] is 61.8 µM. Moreover, the Activity result with RAW264.7 [2] is recorded as “Non-toxic”. For `CC1=C2C[C@@H]3[C@@](C)(O)CC[C@]3(O)[C@@](C)(O)C=C2OC1=O` [ZEDOALACTONE D], in that order: 1.6 µM and “Non-toxic”.

On to `CC1=C2C[C@@H]3[C@@](C)(O)CC[C@]34O[C@]4(C)[C@H](O)[C@]2(O)OC1=O` [ZEDOAROLIDE A], for which the IC50 with RAW264.7 [1] amounted to 87.1 µM. Also, in the data set on RAW264.7 [2], the Activity entry was “Non-toxic”. For the molecule `CC1=C2C[C@H]3[C@H](CC[C@]3(C)O)[C@@](C)(O)C[C@]2(O)OC1=O` [ZEDOAROLIDE B], the 50% inhibitory concentration (IC50) in the data set with RAW264.7 [1] was 4.6 µM. Besides, in the data set on RAW264.7 [2], the Activity result is “Non-toxic”. `CC(C)=C1C[C@H]2[C@@H](CC[C@]2(C)O)[C@](C)(O)CC1=O` [ZEDOARONDIOL]: the IC50 in the data set on RAW264.7 [1] amounted to 54.2 µM. For the same molecule, the Activity entry with RAW264.7 [2] is recorded as “Non-toxic”.
